Experimental data published in ChEMBL document CHEMBL1126276, “Synthesis and antimalarial properties of 1-imino derivatives of 7-chloro-3-substituted-3,4-dihydro-1,9(2H,10H)-acridinediones and related structures” (J Med Chem, 1992).
Several values for one entry are separate records, joined by “and”; a condition that tells them apart may be missing. Equal entries are not always repeated.

Assays:
Format in all cases: functional
Plasmodium berghei [1] = test: Antimalarial activity in Plasmodium berghei infected mice (Mus musculus) after subcutaneous 160 mg/kg dose
Summary of the method: (§1)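 Normal drug-sensitive P. berghei strain in mice. Compound dissolved or suspended in sesame or peanut oil, given parenterally as a single subcutaneous dose 72 h postinfection.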

Plasmodium berghei [2] = test: Antimalarial activity in Plasmodium berghei infected mice (Mus musculus) after subcutaneous 320 mg/kg dose; summary of the method: as §1
Plasmodium berghei [3] = test: Antimalarial activity in Plasmodium berghei infected mice (Mus musculus) after subcutaneous 640 mg/kg dose; summary of the method: as §1
Plasmodium berghei [4] = test: Antimalarial activity in Plasmodium berghei infected mice (Mus musculus) after 80 mg/kg subcutaneous dose
Summary of the method: (§2)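 […] in mice infected with a normal drug-sensitive P. berghei strain. Compound dissolved or suspended in sesame or peanut oil, given as a single subcutaneous dose 72 h postinfection.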

Plasmodium berghei [5] = test: Antimalarial activity in Plasmodium berghei infected mice (Mus musculus) after 40 mg/kg subcutaneous dose; summary of the method: as §2
Plasmodium berghei [6] = test: Antimalarial activity in Plasmodium berghei infected mice (Mus musculus) after 160 mg/kg subcutaneous dose; summary of the method: as §2
Plasmodium berghei [7] = test: Antimalarial activity Plasmodium berghei infected mice (Mus musculus) after 640 mg/kg subcutaneous dose; summary of the method: as §2
Plasmodium berghei [8] = test: Antimalarial activity in Plasmodium berghei infected mice (Mus musculus) after 20 mg/kg subcutaneous dose; summary of the method: as §2

Structure (SMILES): CN(C)CCCCCCC/N=C1\CC(c2ccc(Cl)c(Cl)c2)Cc2c1c(=O)c1cc(Cl)ccc1n2O (centres undefined)
- No. of cured mice (Plasmodium berghei [1]): 5
- No. of cured mice (Plasmodium berghei [2]): 5
- No. of cured mice (Plasmodium berghei [3]): 5
- Delta mean survival time (Plasmodium berghei [4]): 11.3
- Delta mean survival time (Plasmodium berghei [5]): 6.5

Structure (SMILES): CN(C)CCC/N=C1\CC(C)(C)Cc2c1c(=O)c1cc(Cl)ccc1n2O
- Delta mean survival time (Plasmodium berghei [6]): 0.4
- Delta mean survival time (Plasmodium berghei [7]): 2.8
- Delta mean survival time (Plasmodium berghei [5]): 0.2

Structure (SMILES): O=C1CC(c2ccccc2C(F)(F)F)Cc2nc3ccc(Cl)cc3c(O)c21 (centres undefined)
- Delta mean survival time (Plasmodium berghei [6]): 8.5
- Delta mean survival time (Plasmodium berghei [7]): 8.3
- Delta mean survival time (Plasmodium berghei [5]): 0.7

Structure (SMILES): CN(C)CCC/N=C1\CC(c2ccc(C(F)(F)F)cc2)Cc2nc3ccc(C(F)(F)F)cc3c(O)c21 (centres undefined)
- No. of cured mice (Plasmodium berghei [3]): 5
- Delta mean survival time (Plasmodium berghei [6]): 7.1
- Delta mean survival time (Plasmodium berghei [5]): 3.1

Structure (SMILES): O=C1CC(c2ccc(C3CCCCC3)cc2)Cc2nc3ccc(Cl)cc3c(O)c21 (centres undefined)
- Delta mean survival time (Plasmodium berghei [6]): 0.2
- Delta mean survival time (Plasmodium berghei [7]): 1.6
- Delta mean survival time (Plasmodium berghei [5]): 0.2

Structure (SMILES): O=C1CC(c2cccc(C(F)(F)F)c2)Cc2c1c(=O)c1cc(Cl)ccc1n2O (centres undefined)
- No. of cured mice (Plasmodium berghei [1]): 3
- No. of cured mice (Plasmodium berghei [2]): 5
- No. of cured mice (Plasmodium berghei [3]): 5
- Delta mean survival time (Plasmodium berghei [6]): 13.4
- Delta mean survival time (Plasmodium berghei [8]): 6
- Delta mean survival time (Plasmodium berghei [4]): 12.1
- Delta mean survival time (Plasmodium berghei [5]): 8.8

Structure (SMILES): O=c1c2c(n(O)c3ccc(Cl)cc13)CC(c1ccc(Cl)c(Cl)c1)C/C2=N\CCCN1CCCCC1 (centres undefined)
- No. of cured mice (Plasmodium berghei [1]): 4
- No. of cured mice (Plasmodium berghei [2]): 5
- No. of cured mice (Plasmodium berghei [3]): 5
- Delta mean survival time (Plasmodium berghei [6]): 8.7
- Delta mean survival time (Plasmodium berghei [4]): 9.2
- Delta mean survival time (Plasmodium berghei [5]): 5.9

Structure (SMILES): O=C1CC(c2ccc(C(F)(F)F)cc2)Cc2nc3ccccc3c(O)c21 (centres undefined)
- No. of cured mice (Plasmodium berghei [1]): 4
- No. of cured mice (Plasmodium berghei [2]): 5
- No. of cured mice (Plasmodium berghei [3]): 5
- Delta mean survival time (Plasmodium berghei [6]): 10.8
- Delta mean survival time (Plasmodium berghei [8]): 2.7
- Delta mean survival time (Plasmodium berghei [4]): 8.2
- Delta mean survival time (Plasmodium berghei [5]): 4.6

Structure (SMILES): O=C1CC(c2ccncc2)Cc2c1c(=O)c1cc(Cl)ccc1n2O (centres undefined)
- Delta mean survival time (Plasmodium berghei [6]): 0.2
- Delta mean survival time (Plasmodium berghei [7]): 2
- Delta mean survival time (Plasmodium berghei [5]): 0

Structure (SMILES): CN(C)CCC/N=C1\CC(c2ccc(C3CCCCC3)cc2)Cc2c1c(=O)c1cc(Cl)ccc1n2O (centres undefined)
- No. of cured mice (Plasmodium berghei [1]): 3
- No. of cured mice (Plasmodium berghei [3]): 5
- Delta mean survival time (Plasmodium berghei [6]): 9.4
- Delta mean survival time (Plasmodium berghei [5]): 5

Structure (SMILES): CN(C)CCC/N=C1\CC(c2ccc(C(F)(F)F)cc2)Cc2nc3cccc(Cl)c3c(O)c21 (centres undefined)
- No. of cured mice (Plasmodium berghei [1]): 4
- No. of cured mice (Plasmodium berghei [3]): 5
- Delta mean survival time (Plasmodium berghei [6]): 24.9
- Delta mean survival time (Plasmodium berghei [5]): 7.7

Structure (SMILES): O=C1CC(c2ccc(Cl)cc2Cl)Cc2nc3c(Cl)ccc(Cl)c3c(O)c21 (centres undefined)
- Delta mean survival time (Plasmodium berghei [6]): 0.3
- Delta mean survival time (Plasmodium berghei [7]): -0.1
- Delta mean survival time (Plasmodium berghei [5]): 0.1

Structure (SMILES): O=C1CC(c2ccncc2)Cc2nc3ccc(Cl)cc3c(O)c21 (centres undefined)
- Delta mean survival time (Plasmodium berghei [6]): 0.8
- Delta mean survival time (Plasmodium berghei [7]): 2.2
- Delta mean survival time (Plasmodium berghei [5]): 0.2

Structure (SMILES): O=C1CC(c2ccc(Cl)c(Cl)c2)Cc2c1c(=O)c1cc(Cl)ccc1n2O (centres undefined)
- No. of cured mice (Plasmodium berghei [1]): 2
- No. of cured mice (Plasmodium berghei [2]): 5
- No. of cured mice (Plasmodium berghei [3]): 5
- Delta mean survival time (Plasmodium berghei [6]): 11
- Delta mean survival time (Plasmodium berghei [8]): 3.2
- Delta mean survival time (Plasmodium berghei [4]): 10.8
- Delta mean survival time (Plasmodium berghei [5]): 5

Structure (SMILES): CSc1ccc(C2CC(=O)c3c(nc4ccc(Cl)cc4c3O)C2)cc1 (centres undefined)
- Delta mean survival time (Plasmodium berghei [6]): 8.6
- Delta mean survival time (Plasmodium berghei [7]): 12.4
- Delta mean survival time (Plasmodium berghei [5]): 4.4

Structure (SMILES): O=C1CC(c2ccc(C(F)(F)F)cc2)Cc2nc3ccc(F)cc3c(O)c21 (centres undefined)
- No. of cured mice (Plasmodium berghei [3]): 5
- Delta mean survival time (Plasmodium berghei [6]): 8.9
- Delta mean survival time (Plasmodium berghei [5]): 7.1

Structure (SMILES): CCc1ccc2nc3c(c(O)c2c1)C(=O)CC(c1ccc(C(F)(F)F)cc1)C3 (centres undefined)
- Delta mean survival time (Plasmodium berghei [6]): 0.4
- Delta mean survival time (Plasmodium berghei [7]): 0.2
- Delta mean survival time (Plasmodium berghei [5]): 0

Structure (SMILES): COc1ccc2nc3c(c(O)c2c1)/C(=N/CCCN(C)C)CC(c1ccc(C(F)(F)F)cc1)C3 (centres undefined)
- No. of cured mice (Plasmodium berghei [1]): 2
- No. of cured mice (Plasmodium berghei [2]): 5
- No. of cured mice (Plasmodium berghei [3]): 5
- Delta mean survival time (Plasmodium berghei [6]): 8.7
- Delta mean survival time (Plasmodium berghei [8]): 0.7
- Delta mean survival time (Plasmodium berghei [4]): 6.1
- Delta mean survival time (Plasmodium berghei [5]): 5.5

Structure (SMILES): CCC1C(=O)c2c(nc3ccc(Cl)cc3c2O)CC1c1ccc(C(F)(F)F)cc1 (centres undefined)
- Delta mean survival time (Plasmodium berghei [6]): 1.2
- Delta mean survival time (Plasmodium berghei [7]): 1.6
- Delta mean survival time (Plasmodium berghei [5]): 0.6

Structure (SMILES): CCCCn1c2c(c(=O)c3cc(Cl)ccc31)C(=O)CC(c1ccc(C(F)(F)F)cc1)C2 (centres undefined)
- Delta mean survival time (Plasmodium berghei [6]): -0.2
- Delta mean survival time (Plasmodium berghei [7]): 0.4
- Delta mean survival time (Plasmodium berghei [5]): -0.2

Structure (SMILES): COc1ccccc1C1CC(=O)c2c(nc3ccc(Cl)cc3c2O)C1 (centres undefined)
- No. of cured mice (Plasmodium berghei [1]): 4
- No. of cured mice (Plasmodium berghei [3]): 5
- Delta mean survival time (Plasmodium berghei [6]): 0.7
- Delta mean survival time (Plasmodium berghei [5]): 8.3

Structure (SMILES): CN(C)CCC/N=C1\CC(c2ccncc2)Cc2c1c(=O)c1cc(Cl)ccc1n2O (centres undefined)
- Delta mean survival time (Plasmodium berghei [6]): 0
- Delta mean survival time (Plasmodium berghei [7]): 1.4
- Delta mean survival time (Plasmodium berghei [5]): 0

Structure (SMILES): CCN(CC)CC(C)(C)C/N=C1\CC(c2cc(OC)c(OC)c(OC)c2)Cc2c1c(=O)c1cc(Cl)ccc1n2O (centres undefined)
- Delta mean survival time (Plasmodium berghei [6]): 0.7
- Delta mean survival time (Plasmodium berghei [7]): 4.7
- Delta mean survival time (Plasmodium berghei [5]): 0.5

Structure (SMILES): CCCCCCC/N=C1\CC(c2cccc(C(F)(F)F)c2)Cc2c1c(=O)c1cc(Cl)ccc1n2O (centres undefined)
- No. of cured mice (Plasmodium berghei [1]): 3
- No. of cured mice (Plasmodium berghei [2]): 5
- No. of cured mice (Plasmodium berghei [3]): 5
- Delta mean survival time (Plasmodium berghei [6]): 5
- Delta mean survival time (Plasmodium berghei [4]): 2.8

Structure (SMILES): CN(C)CCC/N=C1\CC(c2ccc(C(F)(F)F)cc2)Cc2nc3c(Cl)cc(Cl)cc3c(O)c21 (centres undefined)
- No. of cured mice (Plasmodium berghei [1]): 4
- No. of cured mice (Plasmodium berghei [2]): 5
- No. of cured mice (Plasmodium berghei [3]): 5
- Delta mean survival time (Plasmodium berghei [6]): 8
- Delta mean survival time (Plasmodium berghei [4]): 8.2
- Delta mean survival time (Plasmodium berghei [5]): 6.3

Structure (SMILES): CN(C)CCC/N=C1\CC(c2cccc(C(F)(F)F)c2)Cc2c1c(=O)c1cc(Cl)ccc1n2O (centres undefined)
- No. of cured mice (Plasmodium berghei [1]): 4
- No. of cured mice (Plasmodium berghei [2]): 5
- No. of cured mice (Plasmodium berghei [3]): 5
- Delta mean survival time (Plasmodium berghei [6]): 12.4
- Delta mean survival time (Plasmodium berghei [8]): 4.8
- Delta mean survival time (Plasmodium berghei [4]): 9.6
- Delta mean survival time (Plasmodium berghei [5]): 6.9

Structure (SMILES): O=C1CC(c2ccc(Cl)c(Cl)c2)Cc2c1c(=O)c1c(Cl)c(Cl)ccc1n2O (centres undefined)
- Delta mean survival time (Plasmodium berghei [6]): 0.1
- Delta mean survival time (Plasmodium berghei [7]): 0.3

Structure (SMILES): CC1(C)CC(=O)c2c(nc3ccccc3c2O)C1
- No. of cured mice (Plasmodium berghei [1]): 2
- No. of cured mice (Plasmodium berghei [3]): 5
- Delta mean survival time (Plasmodium berghei [6]): 5.6
- Delta mean survival time (Plasmodium berghei [5]): 3.8

Structure (SMILES): CCCC/N=C1\CC(c2ccc(C(F)(F)F)cc2)Cc2nc3ccc(Cl)cc3c(O)c21 (centres undefined)
- No. of cured mice (Plasmodium berghei [1]): 1
- No. of cured mice (Plasmodium berghei [3]): 5
- Delta mean survival time (Plasmodium berghei [6]): 10.1
- Delta mean survival time (Plasmodium berghei [5]): 6

Structure (SMILES): CCCC/N=C1\CC(c2ccc(Cl)c(Cl)c2)Cc2c1c(=O)c1cc(Cl)ccc1n2O (centres undefined)
- No. of cured mice (Plasmodium berghei [1]): 3
- No. of cured mice (Plasmodium berghei [2]): 5
- No. of cured mice (Plasmodium berghei [3]): 5
- Delta mean survival time (Plasmodium berghei [8]): 2.5
- Delta mean survival time (Plasmodium berghei [4]; 80 mg/kg): 9.9 and 8.3
- Delta mean survival time (Plasmodium berghei [5]): 6.1

Structure (SMILES): O=C1CC(c2ccc(C(F)(F)F)cc2)Cc2nc3cccc(Cl)c3c(O)c21 (centres undefined)
- No. of cured mice (Plasmodium berghei [1]): 5
- No. of cured mice (Plasmodium berghei [3]): 5
- Delta mean survival time (Plasmodium berghei [5]): 8.7

Structure (SMILES): CN(C)CCC/N=C1\CC(c2ccccc2Cl)Cc2nc3ccc(Cl)cc3c(O)c21 (centres undefined)
- No. of cured mice (Plasmodium berghei [1]): 2
- No. of cured mice (Plasmodium berghei [2]): 5
- No. of cured mice (Plasmodium berghei [3]): 5
- Delta mean survival time (Plasmodium berghei [6]): 11.3
- Delta mean survival time (Plasmodium berghei [4]): 6.3
- Delta mean survival time (Plasmodium berghei [5]): 5.6

Structure (SMILES): CN1CCN(CCC/N=C2\CC(c3ccc(Cl)c(Cl)c3)Cc3c2c(=O)c2cc(Cl)ccc2n3O)CC1 (centres undefined)
- No. of cured mice (Plasmodium berghei [1]): 5
- No. of cured mice (Plasmodium berghei [2]): 5
- No. of cured mice (Plasmodium berghei [3]): 5
- Delta mean survival time (Plasmodium berghei [5]): 7.4

Structure (SMILES): CCN(CC)CCOc1ccc(C2CC(=O)c3c(n([O-])c4ccc(Cl)cc4c3=O)C2)cc1.[Na+] (centres undefined)
- Delta mean survival time (Plasmodium berghei [6]): 1.5
- Delta mean survival time (Plasmodium berghei [7]): 5.3

Structure (SMILES): CC1(C)CC(=O)c2c(nc3ccc(Cl)cc3c2O)C1
- No. of cured mice (Plasmodium berghei [2]): 3
- No. of cured mice (Plasmodium berghei [3]): 4
